{
  "source": "paper PMC3923119",
  "about": "(Osteoporosis International, 2013)",
  "key": {"[1]": {"settings": "daily teriparatide, cited from earlier work"}, "[2]": {"tested_on": "postmenopausal women with osteoporosis", "assay": "Changes in bone turnover markers", "type": "in vivo, human", "method_in_brief": "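Women aged 60–79 received 56.5 μg test compound s.c. weekly for 24 weeks. In weeks 0, 4, 12 and 24, dosing followed 0 h sampling at 0800, with serum/urine taken at 0, 2, 4, 6, 8, 12 and 24 h. Osteocalcin was measured by IRMA, P1NP by RIA, urinary NTX by ELISA, plus urinary DPD. Read-outs were mean (±SE) percent change from 0 h or week 0, paired t test.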"}, "[3]": {"tested_on": "healthy postmenopausal women", "settings": "day 7 after single injection of 56.5 μg; cited from earlier work"}, "[4]": {"tested_on": "postmenopausal women with osteoporosis", "assay": "Adverse events", "type": "in vivo, human", "settings": "56.5 μg once weekly for 24 weeks", "method_in_brief": "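Japanese postmenopausal women with osteoporosis, aged 60–79, at four centres. Test compound (PTH peptide) 56.5 μg given s.c. weekly for 24 weeks, with daily calcium 610 mg, vitamin D 400 IU and magnesium 30 mg. Physicians recorded adverse events and classified them by MedDRA 12.0 system organ class.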"}, "[5]": {"tested_on": "postmenopausal women with osteoporosis", "assay": "Changes in calcium metabolism", "type": "in vivo, human", "method_in_brief": "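Weekly s.c. 56.5 μg test compound for 24 weeks, in osteoporotic women aged 60–79 on calcium/vitamin D/magnesium supplements. Blood was drawn in weeks 0, 4, 12 and 24, with 0 h sampling at 0800 before dosing and further samples over 24 h. Corrected serum Ca and intact PTH (electrochemiluminescence immunoassay) are given as means±SE versus 0 h or week 0, paired t test.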"}, "[6]": {"settings": "cited from earlier work"}, "[7]": {"settings": "after 24 weeks, 56.5 μg once weekly"}, "[8]": {"settings": "at 4 weeks, 56.5 μg once weekly, mean percent change, significant"}},
  "note": "Like-named read-outs stand apart in the source and are kept apart here.",
  "data": [
    {"smiles": "CC[C@H](C)[C@H](NC(=O)[C@H](CCC(=O)O)NC(=O)[C@H](CO)NC(=O)[C@@H](NC(=O)[C@@H](N)CO)C(C)C)C(=O)N[C@@H](CCC(N)=O)C(=O)N[C@@H](CC(C)C)C(=O)N[C@@H](CCSC)C(=O)N[C@@H](Cc1cnc[nH]1)C(=O)N[C@@H](CC(N)=O)C(=O)N[C@@H](CC(C)C)C(=O)NCC(=O)N[C@@H](CCCCN)C(=O)N[C@@H](Cc1cnc[nH]1)C(=O)N[C@@H](CC(C)C)C(=O)N[C@@H](CC(N)=O)C(=O)N[C@@H](CO)C(=O)N[C@@H](CCSC)C(=O)N[C@@H](CCC(=O)O)C(=O)N[C@@H](CCCN=C(N)N)C(=O)N[C@H](C(=O)N[C@@H](CCC(=O)O)C(=O)N[C@@H](Cc1c[nH]c2ccccc12)C(=O)N[C@@H](CC(C)C)C(=O)N[C@@H](CCCN=C(N)N)C(=O)N[C@@H](CCCCN)C(=O)N[C@@H](CCCCN)C(=O)N[C@@H](CC(C)C)C(=O)N[C@@H](CCC(N)=O)C(=O)N[C@@H](CC(=O)O)C(=O)N[C@H](C(=O)N[C@@H](Cc1cnc[nH]1)C(=O)N[C@@H](CC(N)=O)C(=O)N[C@@H](Cc1ccccc1)C(=O)O)C(C)C)C(C)C", "note": "[teriparatide, Human parathyroid hormone (PTH) 1–34]", "values": [
      {"measurement": "bone formation marker increase", "setting": "[1]; after 1 month", "value": 105, "unit": "%"},
      {"measurement": "bone formation marker (serum PINP) increase", "setting": "[1]; after 6 months", "value": 218, "unit": "%"},
      {"measurement": "bone resorption marker (urinary NTX) increase", "setting": "[1]; after 6 months", "value": 58, "unit": "%"},
      {"measurement": "serum P1NP change after 24 weeks", "setting": "[2]; [7]", "value": "did not increase significantly"},
      {"measurement": "serum osteocalcin change after 24 weeks", "setting": "[2]; [7]", "value": "increased significantly"},
      {"measurement": "urinary DPD maximum value, 24 h percent change from 0 h", "setting": "[2]; at 2 or 4 h after 56.5 μg injection, range of means over data collection weeks", "value": "29.5 to 31.6", "unit": "%"},
      {"measurement": "urinary NTX maximum value, 24 h percent change from 0 h", "setting": "[2]; at 4 or 6 h after 56.5 μg injection, range of means over data collection weeks", "value": "41.2 to 67.4", "unit": "%"},
      {"measurement": "urinary DPD decrease from baseline (0 h values)", "setting": "[2]; at 4 weeks, 56.5 μg once weekly, mean percent change", "value": 17.8, "unit": "%"},
      {"measurement": "serum P1NP increase from baseline (0 h values)", "setting": "[2]; [8]", "value": 19.9, "unit": "%"},
      {"measurement": "serum osteocalcin increase from baseline (0 h values)", "setting": "[2]; [8]", "value": 26.8, "unit": "%"},
      {"measurement": "urinary NTX decrease from baseline (0 h values)", "setting": "[2]; [8]", "value": 14.8, "unit": "%"},
      {"measurement": "serum P1NP minimum value, 24 h percent change from 0 h", "setting": "[2]; at 6 h after 56.5 μg injection, range of means over data collection weeks", "value": "−15.1 to −22.3", "unit": "%"},
      {"measurement": "NTX decrease", "setting": "[3]", "value": 10, "unit": "%"},
      {"measurement": "P1NP increase", "setting": "[3]", "value": 10, "unit": "%"},
      {"measurement": "osteocalcin increase", "setting": "[3]", "value": 5, "unit": "%"},
      {"measurement": "Hypercalcemia", "setting": "[4]", "value": "not observed"},
      {"measurement": "serious AEs", "setting": "[4]; 28 subjects", "value": "No serious AEs were observed"},
      {"measurement": "serum corrected Ca level during the 24 week dosage period", "setting": "[5]; 0 h values at 4 and 24 weeks versus 0 weeks, 56.5 μg once weekly, paired t test", "value": "decreased significantly"},
      {"measurement": "intact PTH level during the dosage period of 24 weeks", "setting": "[5]; 0 h values at 12 and 24 weeks versus 0 weeks, 56.5 μg once weekly, paired t test", "value": "decreased significantly"},
      {"measurement": "serum intact PTH minimum concentration", "setting": "[5]; at 2 or 6 h after 56.5 μg injection, range of means over data collection weeks", "value": "25.6 to 28.3", "unit": "pg/mL"},
      {"measurement": "relative risk reduction in vertebral fractures", "setting": "[6]; daily teriparatide", "value": 65, "unit": "%"},
      {"measurement": "relative risk of non-vertebral fragility fracture", "setting": "[6]; once-weekly teriparatide injection, 95 % CI, 0.24–1.84, p = 0.43", "value": 0.67},
      {"measurement": "relative risk reduction in vertebral fractures", "setting": "[6]; once-weekly teriparatide", "value": 80, "unit": "%"}
    ]}
  ]
}
